Calls of active or inactive are those of the source. No cut-off for these calls is given here. A value given as a limit tells only on which side of the number the result lay.

Experiment [1] addresses Adenosine receptor A2a (Rattus norvegicus) (UniProt P30543). Nature of the experiment: Displacement of [3H]-CGS- 21680 from A2A receptors in rat striatal membranes at 100 uM. The class given is cell membranes. Particulars: Membrane. A digest of the protocol:
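Rat striatal membranes as A2A receptor source; displacement of specific [3H]CGS 21680 binding. Reported as Ki ± SEM or as % displacement, n = 3-6.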
In general terms: Displacement assays read how much labelled ligand stays bound in the presence of the test substance.

The target in a further experiment is T1, Adenosine receptor A3 (Homo sapiens, UniProt P0DMS8).
T1 sequence (P0DMS8 whole entry): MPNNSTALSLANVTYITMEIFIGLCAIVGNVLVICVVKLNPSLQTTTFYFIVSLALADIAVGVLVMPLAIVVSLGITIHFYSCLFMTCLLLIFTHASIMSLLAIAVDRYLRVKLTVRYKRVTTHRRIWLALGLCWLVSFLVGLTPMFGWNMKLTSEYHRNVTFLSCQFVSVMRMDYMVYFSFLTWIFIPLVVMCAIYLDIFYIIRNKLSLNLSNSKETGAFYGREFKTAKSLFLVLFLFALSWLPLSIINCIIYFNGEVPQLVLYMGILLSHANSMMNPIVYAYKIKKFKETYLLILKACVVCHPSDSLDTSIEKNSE
In words: Displacement of [125I]AB-MECA from human Adenosine A3 receptor expressed in HEK293 cell membranes. The procedure, abridged:
(§1)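 Membranes from HEK-293 cells expressing human A3 receptor; specific [125I]AB-MECA binding displaced by test ligands. Reported as Ki ± SEM or as % displacement, n = 3-5.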

In the next experiment the target is T2, Adenosine receptor A1 (Rattus norvegicus, UniProt P25099).
T2 sequence (P25099 whole entry): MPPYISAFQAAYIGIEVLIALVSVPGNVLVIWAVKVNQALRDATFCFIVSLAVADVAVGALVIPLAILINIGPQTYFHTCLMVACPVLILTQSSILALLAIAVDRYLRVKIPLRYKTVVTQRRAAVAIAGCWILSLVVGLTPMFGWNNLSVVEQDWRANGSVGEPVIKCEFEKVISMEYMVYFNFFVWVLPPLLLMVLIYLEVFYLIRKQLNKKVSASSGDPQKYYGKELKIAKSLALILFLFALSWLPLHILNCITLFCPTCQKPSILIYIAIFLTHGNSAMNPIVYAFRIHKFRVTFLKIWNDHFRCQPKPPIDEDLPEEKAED
In words: Displacement of [3H]R-PIA binding to Adenosine A1 receptor in rat brain membrane. The class given is cell membranes.

For experiment [2], the target named is T3, Adenosine receptor A1 (Rattus norvegicus) (UniProt P25099).
T3 sequence (whole entry): T2 sequence (P25099 whole entry)
Nature of the experiment: Displacement of [3H]R-PIA from Adenosine A1 receptor in rat brain membrane at 100 uM. The experiment is classed as cell membranes.

The test system of experiment [3] is HL-60. Nature of the experiment: Effect on calcium mobilization in HL-60 cells at the dose of 100 uM concentration (1 uM UTP). The experiment is classed as functional, Homo sapiens.
Experiment [4] has as its target T4, Adenosine receptor A3 (Homo sapiens) (UniProt P0DMS8).
T4 sequence (whole entry): T1 sequence (P0DMS8 whole entry)
In words: Displacement of [125I]AB-MECA from human Adenosine A3 receptor expressed in HEK293 cell membranes at 100 uM. A digest of the protocol:
as §1

Experiment [5] has as its system HL-60. Nature of the experiment: Effect on calcium mobilization in HL-60 cells at the dose of 100 uM concentration; Inactive. Particulars: Homo sapiens. The class given is functional, cell-based. In general terms: Calcium flux is commonly read through the fluorescence of an indicator in the cells.

Chain of Adenosine receptor A2a (Rattus norvegicus) (P30543 whole entry): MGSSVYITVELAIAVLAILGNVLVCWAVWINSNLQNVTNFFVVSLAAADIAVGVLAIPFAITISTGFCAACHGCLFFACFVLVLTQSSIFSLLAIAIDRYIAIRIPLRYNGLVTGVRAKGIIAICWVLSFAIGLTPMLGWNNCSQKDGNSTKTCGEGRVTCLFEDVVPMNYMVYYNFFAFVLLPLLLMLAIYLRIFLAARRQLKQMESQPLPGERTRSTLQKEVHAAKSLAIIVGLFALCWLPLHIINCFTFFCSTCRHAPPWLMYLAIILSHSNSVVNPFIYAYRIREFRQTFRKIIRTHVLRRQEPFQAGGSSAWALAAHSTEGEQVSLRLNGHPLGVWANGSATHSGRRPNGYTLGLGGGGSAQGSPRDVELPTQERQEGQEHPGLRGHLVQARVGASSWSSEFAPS

As a reminder, the Ki is the dissociation constant of the complex between target and ligand, obtained from inhibition or displacement. Low values mean tighter binding, high ones weaker binding. In experiment [1], `CCCCn1c(=O)c2c(ncn2[C@H]2[C@H](O)[C@H](O)[C@]3(CO)C[C@H]23)n(CCCC)c1=O` registered a Displacement of less than 10%. Besides, the results for the Ki on Adenosine receptor A3 and on Adenosine receptor A1 were 4.35 µM and 2.97 µM, respectively.

In turn, `CNC(=O)[C@@]12C[C@@H]1[C@@H](n1cnc3c(=O)[nH]cnc31)[C@H](O)[C@@H]2O` gave a Ki on Adenosine receptor A3 of 28.8 µM.

In the case of `Nc1nc(O)c2ncn([C@H]3[C@H](O)[C@H](O)[C@]4(CO)C[C@H]34)c2n1`, the Displacement in experiment [2] and in experiment [1] was less than 10% each time. This compound came in with a Ki at Adenosine receptor A3 of 20.5 µM.

Regarding `CNC(=O)[C@@]12C[C@@H]1[C@@H](n1cnc3c(O)ncnc31)[C@H](O)[C@@H]2O`, the Displacement in experiment [2] and in experiment [1] was less than 10% in each case.

Regarding `OC[C@@]12C[C@@H]1[C@@H](n1cnc3c(O)ncnc31)[C@H](O)[C@@H]2O`, the Displacement in experiment [2] and in experiment [1] was less than 10% throughout.

`CCCCn1c(=O)c2c(ncn2[C@H]2[C@H](O)[C@H](O)[C@]3(C(=O)NC)C[C@H]23)n(CCCC)c1=O` gave a Displacement in experiment [1] of less than 10%. Moreover, the Ki on Adenosine receptor A3 is 1.86 µM; on Adenosine receptor A1, 24.4 µM.

For the compound `Nc1nc(O)c2ncn([C@H]3[C@H](O)[C@H](O)[C@]4(COP(=O)(O)OP(=O)(O)OP(=O)(O)O)C[C@H]34)c2n1`, in the experiment on HL-60 [3], the Activity was found to be 53%. The compound also yielded a Displacement in experiment [4] of less than 10%.

Consider `CCCCn1c(=O)c2c(ncn2[C@H]2[C@H](O)[C@H](O)[C@]3(OP(=O)(O)OP(=O)(O)OP(=O)(O)O)C[C@H]23)n(CCCC)c1=O`, for which the Displacement in experiment [4] was less than 10%.

With `O=P(O)(OC[C@@]12C[C@@H]1[C@@H](n1cnc3c(O)ncnc31)[C@H](O)[C@@H]2O)OP(=O)(O)OC[C@@]12C[C@@H]1[C@@H](n1cnc3c(O)ncnc31)[C@H](O)[C@@H]2O`, the result in the experiment on HL-60 [5] was inactive. In addition, the Ki at Adenosine receptor A3 was 21.6 µM.

Take `O=P(O)(O)OC[C@@]12C[C@@H]1[C@@H](n1cnc3c(O)ncnc31)[C@H](O)[C@@H]2O`: in the experiment on HL-60 [5], the result was inactive.
